These results are taken from ChEMBL document CHEMBL4038304, “Chiral Indolylarylsulfone Non-Nucleoside Reverse Transcriptase Inhibitors as New Potent and Broad Spectrum Anti-HIV-1 Agents” (J Med Chem, 2017).

pEC50: −log10 of the molar value.

One data set deals with Human immunodeficiency virus 1. The data set is described as follows: Ratio of EC50 for HIV-1 harboring reverse transcriptase K103N mutant infected in human MT4 cells to EC50 for HIV1 NL4-3 infected in human MT4 cells. Type of data set: functional.
Conditions: not given
The procedure, abridged: (§1)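 Fold change calculated as EC50 against the stated resistant mutant HIV-1 strain divided by EC50 against wild-type NL4-3. Both EC50s come from MTT read-out of virus-induced death in MT-4 cells, mean of two to three independent experiments each in triplicate.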
Consider `Cc1cc(C)cc(S(=O)(=O)c2c(C(=O)NC(C)c3ccco3)[nH]c3ccc(Cl)cc23)c1` (racemic), for which the “Ratio EC50” value is 155.
The same measure, in the same setting: with `Cc1cc(C)cc(S(=O)(=O)c2c(C(=O)NC(C)C(=O)NC(C)c3ccccc3)[nH]c3ccc(Cl)cc23)c1` (racemic) the figure was 3.2; with `Cc1cc(C)cc(S(=O)(=O)c2c(C(=O)NC(C)C(=O)NCc3ccncn3)[nH]c3ccc(Cl)cc23)c1` (racemic), 1.

Another data set relates to Human immunodeficiency virus 1. The experiment in a line: Ratio of EC50 for HIV-1 harboring reverse transcriptase Y181C mutant infected in human MT4 cells to EC50 for HIV1 NL4-3 infected in human MT4 cells. It is filed as functional.
Conditions: not given
Put shortly:
as §1
As to `Cc1cc(C)cc(S(=O)(=O)c2c(C(=O)NC(C)c3ccco3)[nH]c3ccc(Cl)cc23)c1` (racemic), the “Ratio EC50” value is 31.
Still for that read-out and setting: with `Cc1cc(C)cc(S(=O)(=O)c2c(C(=O)NC(C)C(=O)NC(C)c3ccccc3)[nH]c3ccc(Cl)cc23)c1` (racemic) the figure was 283; with `Cc1cc(C)cc(S(=O)(=O)c2c(C(=O)NC(C)C(=O)NCc3ccncn3)[nH]c3ccc(Cl)cc23)c1` (racemic), 1.

The subject of the next data set is Human immunodeficiency virus 1. The experiment in a line: Antiviral activity against HIV1 harboring reverse transcriptase Y181C mutant infected in human […] cells assessed as protection against virus-induced cytopathic effect measured on day 5 post infection by MTT assay. As to conditions: Human immunodeficiency virus 1, 120 h. It is filed as functional, cell-based.
With `Cc1cc(C)cc(S(=O)(=O)c2c(C(=O)NC(C)c3ccco3)[nH]c3ccc(Cl)cc23)c1` (racemic), the pEC50 is 7.66.
Same read-out and setting: with `Cc1cc(C)cc(S(=O)(=O)c2c(C(=O)NC(C)C(=O)NC(C)c3ccccc3)[nH]c3ccc(Cl)cc23)c1` (racemic) the figure was 6.78; with `Cc1cc(C)cc(S(=O)(=O)c2c(C(=O)NC(C)C(=O)NCc3ccncn3)[nH]c3ccc(Cl)cc23)c1` (racemic), 9.22.

For another data set, the system named is Human immunodeficiency virus 1. The experiment in a line: Antiviral activity against HIV1 NL4-3 infected in human […] cells assessed as protection against virus-induced cytopathic effect measured on day 5 post infection by MTT assay. It is filed as functional, cell-based. As to conditions: Human immunodeficiency virus 1, NL4-3, 120 h. The procedure, abridged: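 Values are means of two to three independent experiments, each run in triplicate. The lowest detectable concentration is reported where activity fell below the assay limit.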
On to `Cc1cc(C)cc(S(=O)(=O)c2c(C(=O)NC(C)c3ccco3)[nH]c3ccc(Cl)cc23)c1` (racemic), for which the pEC50 is 9.15.
On the same count and under the same terms, with `Cc1cc(C)cc(S(=O)(=O)c2c(C(=O)NC(C)C(=O)NC(C)c3ccccc3)[nH]c3ccc(Cl)cc23)c1` (racemic) the figure was 9.22; with `Cc1cc(C)cc(S(=O)(=O)c2c(C(=O)NC(C)C(=O)NCc3ccncn3)[nH]c3ccc(Cl)cc23)c1` (racemic), 9.22.

In the next data set the test system is Human immunodeficiency virus 1. The data set is described as follows: Antiviral activity against HIV1 harboring reverse transcriptase Y188L mutant infected in human […] cells assessed as protection against virus-induced cytopathic effect measured on day 5 post infection by MTT assay. As to conditions: Human immunodeficiency virus 1, 120 h. It is filed as functional, cell-based.
Consider `Cc1cc(C)cc(S(=O)(=O)c2c(C(=O)NC(C)c3ccco3)[nH]c3ccc(Cl)cc23)c1` (racemic), for which the pEC50 is 6.46.
As to `Cc1cc(C)cc(S(=O)(=O)c2c(C(=O)NC(C)C(=O)NC(C)c3ccccc3)[nH]c3ccc(Cl)cc23)c1` (racemic), the pEC50 is 5.42.
Turning to `Cc1cc(C)cc(S(=O)(=O)c2c(C(=O)NC(C)C(=O)NCc3ccncn3)[nH]c3ccc(Cl)cc23)c1` (racemic), the negative logarithm of the EC50 (pEC50) was 6.12.

Tested on in another data set: not listed separately
The data set is described as follows: Cytotoxicity against human MT4 cells assessed as cell viability by MTT assay. It is filed as cell-based.
Conditions: not given
Put shortly:
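Uninfected MT-4 cells scored for viability by MTT. […] Values are means of two to three independent experiments, each run in triplicate.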
For the compound `Cc1cc(C)cc(S(=O)(=O)c2c(C(=O)NC(C)c3ccco3)[nH]c3ccc(Cl)cc23)c1` (racemic), the cytotoxic concentration (CC50) is > 54.7 µM.
Same read-out and setting: to `Cc1cc(C)cc(S(=O)(=O)c2c(C(=O)NC(C)C(=O)NC(C)c3ccccc3)[nH]c3ccc(Cl)cc23)c1` (racemic) belongs 21.7 µM; to `Cc1cc(C)cc(S(=O)(=O)c2c(C(=O)NC(C)C(=O)NCc3ccncn3)[nH]c3ccc(Cl)cc23)c1` (racemic), 28.1 µM.

Another data set has as its system Human immunodeficiency virus 1. The data set is described as follows: Antiviral activity against HIV1 harboring reverse transcriptase K103N /[…] double mutant infected in human […] cells assessed as protection against virus-induced cytopathic effect measured on day 5 post infection by MTT assay. The settings on record: Human immunodeficiency virus 1, 120 h. It is filed as functional, cell-based.
As for `Cc1cc(C)cc(S(=O)(=O)c2c(C(=O)NC(C)c3ccco3)[nH]c3ccc(Cl)cc23)c1` (racemic), the pEC50 was 4.92.
Same read-out and setting: with `Cc1cc(C)cc(S(=O)(=O)c2c(C(=O)NC(C)C(=O)NC(C)c3ccccc3)[nH]c3ccc(Cl)cc23)c1` (racemic) the figure was 4.60.
Still for that read-out and setting: to `Cc1cc(C)cc(S(=O)(=O)c2c(C(=O)NC(C)C(=O)NCc3ccncn3)[nH]c3ccc(Cl)cc23)c1` (racemic) belongs 6.10.

For a further data set, the system named is Human immunodeficiency virus 1. The experiment in a line: Ratio of EC50 for HIV-1 harboring reverse transcriptase K103N/[…] double mutant infected in human MT4 cells to EC50 for HIV1 NL4-3 infected in human MT4 cells. Type of data set: functional.
Conditions: not given
Put shortly: as §1
Consider `Cc1cc(C)cc(S(=O)(=O)c2c(C(=O)NC(C)c3ccco3)[nH]c3ccc(Cl)cc23)c1` (racemic), for which the “Ratio EC50” value is 17195.
As to `Cc1cc(C)cc(S(=O)(=O)c2c(C(=O)NC(C)C(=O)NC(C)c3ccccc3)[nH]c3ccc(Cl)cc23)c1` (racemic), the “Ratio EC50” value came to 42149.
Consider `Cc1cc(C)cc(S(=O)(=O)c2c(C(=O)NC(C)C(=O)NCc3ccncn3)[nH]c3ccc(Cl)cc23)c1` (racemic), for which the “Ratio EC50” value is >1330.

In a further data set the test system is Human immunodeficiency virus 1. The data set is described as follows: Antiviral activity against HIV1 harboring reverse transcriptase K103N mutant infected in human […] cells assessed as protection against virus-induced cytopathic effect measured on day 5 post infection by MTT assay. It is filed as functional, cell-based. The settings on record: Human immunodeficiency virus 1, 120 h.
Consider `Cc1cc(C)cc(S(=O)(=O)c2c(C(=O)NC(C)c3ccco3)[nH]c3ccc(Cl)cc23)c1` (racemic), for which the pEC50 is 6.96.
On to `Cc1cc(C)cc(S(=O)(=O)c2c(C(=O)NC(C)C(=O)NC(C)c3ccccc3)[nH]c3ccc(Cl)cc23)c1` (racemic), for which the pEC50 is 8.72.
`Cc1cc(C)cc(S(=O)(=O)c2c(C(=O)NC(C)C(=O)NCc3ccncn3)[nH]c3ccc(Cl)cc23)c1` (racemic): the pEC50 is 9.22.

Another data set deals with Human immunodeficiency virus 1. The experiment in a line: Ratio of EC50 for HIV-1 harboring reverse transcriptase Y188L mutant infected in human MT4 cells to EC50 for HIV1 NL4-3 infected in human MT4 cells. It is filed as functional.
Conditions: not given
Put shortly:
as §1
Consider `Cc1cc(C)cc(S(=O)(=O)c2c(C(=O)NC(C)c3ccco3)[nH]c3ccc(Cl)cc23)c1` (racemic), for which the “Ratio EC50” value is on record as 500.
Still for that read-out and setting: with `Cc1cc(C)cc(S(=O)(=O)c2c(C(=O)NC(C)C(=O)NC(C)c3ccccc3)[nH]c3ccc(Cl)cc23)c1` (racemic) the figure was 6427.
`Cc1cc(C)cc(S(=O)(=O)c2c(C(=O)NC(C)C(=O)NCc3ccncn3)[nH]c3ccc(Cl)cc23)c1` (racemic): the “Ratio EC50” value is >1267.

Tested on in a further data set: not listed separately
The data set is described as follows: Selectivity index, ratio of CC50 for human MT4 cells to EC50 for HIV1 NL4-3 infected in human MT4 cells. The settings on record: read-out: Ratio CC50/EC50. Type of data set: toxicity, cell-based. Put shortly: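 SI computed as CC50/EC50, using the MTT-based CC50 in uninfected MT-4 cells and the MTT-based EC50 against HIV-1 NL4-3-induced cell death in MT-4 cells. Experiments were run in triplicate, two to three times.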
For `Cc1cc(C)cc(S(=O)(=O)c2c(C(=O)NC(C)c3ccco3)[nH]c3ccc(Cl)cc23)c1` (racemic), the selectivity ratio was > 78200.
With `Cc1cc(C)cc(S(=O)(=O)c2c(C(=O)NC(C)C(=O)NC(C)c3ccccc3)[nH]c3ccc(Cl)cc23)c1` (racemic), the selectivity ratio was > 36900.
In the case of `Cc1cc(C)cc(S(=O)(=O)c2c(C(=O)NC(C)C(=O)NCc3ccncn3)[nH]c3ccc(Cl)cc23)c1` (racemic), the selectivity ratio was > 46800.
